# Measured values reported in ChEMBL document CHEMBL4689842, “EUbOPEN Chemogenomics Library wave 1” (2021).
# Test system: HEK-293T
# Assay: Multiplex assay against HEK293T;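 on Population Tubulin-Different-Phenotype (%): share of the cells with healthy nuclei that show this phenotype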
# Type: toxicity, cell-based
# Conditions: human
# Method in brief: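 Four dyes were applied at seeding to live cells: Hoechst33342, BioTracker Green Microtubule Cytoskeleton Dye, MitoTracker Red and Annexin V Alexa Fluor 680. Imaging after compound addition used a CQ1 microscope at 37°C and 5% CO2. CellPathfinder machine-learning gating then sorted cells into Hoechst high-intensity objects or normal cells, normal cells into healthy, pyknosed or fragmented nuclei, and pyknosed cells into mitotic or apoptotic, with tubulin, mitochondrial-mass and membrane-permeability phenotypes given as per cents of healthy-nucleus cells.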
# [1] = 12 h, 1 µM, compound concentration 1 uM, replicate 1
# [2] = 12 h, 1 µM, compound concentration 1 uM, replicate 2
# [3] = 12 h, 10 µM, compound concentration 10 uM, replicate 1
# [4] = 12 h, 10 µM, compound concentration 10 uM, replicate 2
# [5] = 24 h, 1 µM, compound concentration 1 uM, replicate 1
# [6] = 24 h, 1 µM, compound concentration 1 uM, replicate 2
# [7] = 24 h, 10 µM, compound concentration 10 uM, replicate 1
# [8] = 24 h, 10 µM, compound concentration 10 uM, replicate 2
# [9] = 48 h, 1 µM, compound concentration 1 uM, replicate 1
# [10] = 48 h, 1 µM, compound concentration 1 uM, replicate 2
# [11] = 48 h, 10 µM, compound concentration 10 uM, replicate 1
# [12] = 48 h, 10 µM, compound concentration 10 uM, replicate 2
smiles,measurement,setting,value
COc1ccc(-c2ccc3ncc4c(c3c2)n(-c2ccc(N3CCNCC3)c(C(F)(F)F)c2)c(=O)n4C)cn1.O=C(O)/C=C\C(=O)O [BGT-226],Population Apoptotic (%),[1],70%
same,Population Fragmented Nuclei (%),[1],22%
same,Population Healthy Nuclei (%),[1],2%
same,Population Hoechst High Intensity Objects (%),[1],25%
same,Population Mitochondria Different-Phenotype (%),[1],87%
same,Population Mitotic Cells (%),[1],29%
same,Population Normal (%),[1],74%
same,Population Pyknosed Nuclei (%),[1],74%
same,Population Tubulin-Different-Phenotype (%),[1],87%
same,Total Cell Count,[1],358
same,Population Apoptotic (%),[2],78%
same,Population Fragmented Nuclei (%),[2],8%
same,Population Healthy Nuclei (%),[2],6%
same,Population Hoechst High Intensity Objects (%),[2],10%
same,Population Membrane Permeable-Phenotype (%),[2],0%
same,Population Mitochondria Different-Phenotype (%),[2],100%
same,Population Mitotic Cells (%),[2],21%
same,Population Normal (%),[2],89%
same,Population Pyknosed Nuclei (%),[2],84%
same,Population Tubulin-Different-Phenotype (%),[2],90%
same,Total Cell Count,[2],162
same,Population Apoptotic (%),[3],72%
same,Population Fragmented Nuclei (%),[3],28%
same,Population Healthy Nuclei (%),[3],0%
same,Population Hoechst High Intensity Objects (%),[3],28%
same,Population Membrane Permeable-Phenotype (%),[3],50%
same,Population Mitochondria Different-Phenotype (%),[3],50%
same,Population Mitotic Cells (%),[3],27%
same,Population Normal (%),[3],71%
same,Population Pyknosed Nuclei (%),[3],70%
same,Population Tubulin-Different-Phenotype (%),[3],100%
same,Total Cell Count,[3],306
same,Population Apoptotic (%),[4],96%
same,Population Fragmented Nuclei (%),[4],51%
same,Population Healthy Nuclei (%),[4],7%
same,Population Hoechst High Intensity Objects (%),[4],45%
same,Population Membrane Permeable-Phenotype (%),[4],11%
same,Population Mitochondria Different-Phenotype (%),[4],16%
same,Population Mitotic Cells (%),[4],3%
same,Population Normal (%),[4],54%
same,Population Pyknosed Nuclei (%),[4],41%
same,Population Tubulin-Different-Phenotype (%),[4],66%
same,Total Cell Count,[4],454
same,Population Apoptotic (%),[5],70%
same,Population Fragmented Nuclei (%),[5],27%
same,Population Healthy Nuclei (%),[5],2%
same,Population Hoechst High Intensity Objects (%),[5],20%
same,Population Membrane Permeable-Phenotype (%),[5],12%
same,Population Mitochondria Different-Phenotype (%),[5],75%
same,Population Mitotic Cells (%),[5],29%
same,Population Normal (%),[5],79%
same,Population Pyknosed Nuclei (%),[5],69%
same,Population Tubulin-Different-Phenotype (%),[5],75%
same,Total Cell Count,[5],358
same,Population Apoptotic (%),[6],84%
same,Population Fragmented Nuclei (%),[6],9%
same,Population Healthy Nuclei (%),[6],9%
same,Population Hoechst High Intensity Objects (%),[6],8%
same,Population Membrane Permeable-Phenotype (%),[6],7%
same,Population Mitochondria Different-Phenotype (%),[6],92%
same,Population Mitotic Cells (%),[6],15%
same,Population Normal (%),[6],91%
same,Population Pyknosed Nuclei (%),[6],81%
same,Population Tubulin-Different-Phenotype (%),[6],92%
same,Total Cell Count,[6],169
same,Population Apoptotic (%),[7],77%
same,Population Fragmented Nuclei (%),[7],38%
same,Population Healthy Nuclei (%),[7],0%
same,Population Hoechst High Intensity Objects (%),[7],35%
same,Population Membrane Permeable-Phenotype (%),[7],0%
same,Population Mitochondria Different-Phenotype (%),[7],0%
same,Population Mitotic Cells (%),[7],22%
same,Population Normal (%),[7],64%
same,Population Pyknosed Nuclei (%),[7],61%
same,Population Tubulin-Different-Phenotype (%),[7],0%
same,Total Cell Count,[7],317
same,Population Apoptotic (%),[8],98%
same,Population Fragmented Nuclei (%),[8],48%
same,Population Healthy Nuclei (%),[8],15%
same,Population Hoechst High Intensity Objects (%),[8],46%
same,Population Membrane Permeable-Phenotype (%),[8],25%
same,Population Mitochondria Different-Phenotype (%),[8],28%
same,Population Mitotic Cells (%),[8],1%
same,Population Normal (%),[8],53%
same,Population Pyknosed Nuclei (%),[8],35%
same,Population Tubulin-Different-Phenotype (%),[8],77%
same,Total Cell Count,[8],422
same,Population Apoptotic (%),[9],74%
same,Population Fragmented Nuclei (%),[9],38%
same,Population Healthy Nuclei (%),[9],1%
same,Population Hoechst High Intensity Objects (%),[9],21%
same,Population Membrane Permeable-Phenotype (%),[9],0%
same,Population Mitochondria Different-Phenotype (%),[9],100%
same,Population Mitotic Cells (%),[9],25%
same,Population Normal (%),[9],78%
same,Population Pyknosed Nuclei (%),[9],60%
same,Population Tubulin-Different-Phenotype (%),[9],100%
same,Total Cell Count,[9],380
same,Population Apoptotic (%),[10],84%
same,Population Fragmented Nuclei (%),[10],10%
same,Population Healthy Nuclei (%),[10],18%
same,Population Hoechst High Intensity Objects (%),[10],11%
same,Population Membrane Permeable-Phenotype (%),[10],3%
same,Population Mitochondria Different-Phenotype (%),[10],88%
same,Population Mitotic Cells (%),[10],15%
same,Population Normal (%),[10],88%
same,Population Pyknosed Nuclei (%),[10],71%
same,Population Tubulin-Different-Phenotype (%),[10],85%
same,Total Cell Count,[10],166
same,Population Apoptotic (%),[11],85%
same,Population Fragmented Nuclei (%),[11],45%
same,Population Healthy Nuclei (%),[11],0%
same,Population Hoechst High Intensity Objects (%),[11],42%
same,Population Membrane Permeable-Phenotype (%),[11],0%
same,Population Mitochondria Different-Phenotype (%),[11],0%
same,Population Mitotic Cells (%),[11],14%
same,Population Normal (%),[11],57%
same,Population Pyknosed Nuclei (%),[11],54%
same,Population Tubulin-Different-Phenotype (%),[11],0%
same,Total Cell Count,[11],360
same,Population Apoptotic (%),[12],98%
same,Population Fragmented Nuclei (%),[12],53%
same,Population Healthy Nuclei (%),[12],22%
same,Population Hoechst High Intensity Objects (%),[12],44%
same,Population Membrane Permeable-Phenotype (%),[12],14%
same,Population Mitochondria Different-Phenotype (%),[12],48%
same,Population Mitotic Cells (%),[12],1%
same,Population Normal (%),[12],55%
same,Population Pyknosed Nuclei (%),[12],24%
same,Population Tubulin-Different-Phenotype (%),[12],75%
same,Total Cell Count,[12],397
